This note sets out measurements from ChEMBL document CHEMBL1821664, “Sulfonamides as a new scaffold for hypoxia inducible factor pathway inhibitors” (Bioorg Med Chem Lett, 2011).

Experiment [1] concerns the target T1, Hypoxia inducible factors; HIF-1-alpha, HIF-2-alpha (Homo sapiens, UniProt Q16665+Q99814). In words: Inhibition of hypoxia-induced HIF1 activation in human LN229 cells expressing HRE-AP reporter gene at 5 uM preincubated for 1 hr under normoxia condition followed by 24 hrs incubation under hypoxia condition by HRE-luciferase reporter assay relative to control; values are per cent of control.

Experiment [2] has as its target T1, Hypoxia inducible factors; HIF-1-alpha, HIF-2-alpha. In words: Inhibition of hypoxia-induced HIF1 activation in human LN229 cells expressing HRE-AP reporter gene preincubated for 1 hr under normoxia condition followed by 24 hrs incubation under hypoxia condition by HRE-luciferase reporter assay. In kind it is cell-based. The essentials: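 HRE-luciferase dose-response: cells pre-treated 1 h, then 24 h hypoxia; luciferase measured in cell extracts; each compound run 5–21 times on separate days, in triplicate. IC50 obtained from a four-parameter logistic fit using a nonlinear mixed-effects model.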

Experiment [3] shares this target. In words: Inhibition of hypoxia-induced HIF1 activation in human LN229 cells expressing VEGF reporter gene assessed as VEGF expression at 10 uM after 24 hrs incubation under hypoxia condition by luciferase reporter assay. Format: cell-based. The essentials:
(§1)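 LN229 cells stably carrying a VEGF promoter-luciferase construct, pre-treated 1 h in normoxia with compound at 10 µM final, then 24 h in normoxia or hypoxia; luciferase measured in cell extracts; triplicate means ± SD.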

The target is the same in experiment [4]. The experiment in a line: Inhibition of hypoxia-induced HIF1 activation in human LN229 cells expressing HRE-AP reporter gene at 10 uM preincubated for 1 hr under normoxia condition followed by 24 hrs incubation under hypoxia condition by HRE-luciferase reporter assay relative to control; values are per cent of control.
For experiment [5] the target is unchanged. The experiment in a line: Inhibition of hypoxia-induced HIF1 activation in human LN229 cells expressing HRE-AP reporter gene at 2.5 uM preincubated for 1 hr under normoxia condition followed by 24 hrs incubation under hypoxia condition by HRE-luciferase reporter assay relative to control; values are per cent of control.
Experiment [6] has the same target. The experiment in a line: Inhibition of hypoxia-induced HIF1 activation in human LN229 cells expressing VEGF reporter gene assessed as VEGF expression at 10 uM preincubated for 1 hr under normoxia condition followed by 24 hrs incubation under hypoxia condition by luciferase reporter assay. In kind it is cell-based. The essentials:
as §1

Experiment [7] shares this target. In words: Inhibition of hypoxia-induced HIF1 activation in human LN229 cells expressing HRE-AP reporter gene assessed as HRE remaining activity at 10 uM preincubated for 1 hr under normoxia condition followed by 24 hrs incubation under hypoxia condition by alkaline phosphatase reporter assay relative to control. In kind it is cell-based. In a few lines:
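LN229-HRE-AP cells pre-treated 1 h with compound or vehicle (1% DMSO), then 24 h in 1% O2 hypoxia incubator; cells lysed and alkaline phosphatase activity measured. Hits were compounds reducing hypoxic AP induction >50%; single assay.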

Experiment [8] has the same target. In words: Inhibition of HIF1alpha expression in human LN229 cells assessed as reduction of HIF-1alpha accumulation at <10 uM preincubated for 1 hr under normoxia condition followed by 24 hrs incubation under hypoxia condition by Western blotting. Format: functional, cell-based. The conditions noted are these: LN-229.
Experiment [9] shares this target. In words: Inhibition of HIF1alpha expression in human LN229 cells assessed as reduction of HIF-1alpha accumulation at 20 uM preincubated for 1 hr under normoxia condition followed by 24 hrs incubation under hypoxia condition by Western blotting. As to conditions: LN-229. Format: functional, cell-based. In a few lines: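 LN229 glioma cells were pre-treated for 1 h with compound at 20 µM final, then incubated under normoxia or hypoxia for 24 h. HIF-1α accumulation was read by Western blot, with HIF-1α and actin immunoblotted.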

Experiment [10] has the same target. In words: Inhibition of HIF1alpha expression in human LN229 cells assessed as reduction of HIF-1alpha accumulation at 100 nM preincubated for 1 hr under normoxia condition followed by 24 hrs incubation under hypoxia condition by Western blotting. In kind it is functional, cell-based. The conditions noted are these: LN-229.

Activity calls are given as the source filed them. The calls are words filed in the database; no cut-off is given here.

As to `CC(C)CN(Cc1ccc2c(c1)C=CC(C)(C)O2)S(=O)(=O)c1cc(Cl)ccc1Cl`, the results for the residual activity in [1], in [4] and in experiment [5] were 5%, 1% and 23%, respectively. In experiment [2], the IC50 is 0.731 µM. Moreover, the inhibition entry in [3] was “inactive”. The inhibition entry in [6] was “Active”.

For `CC1(C)C=Cc2cc(CN(Cc3ccccc3)S(=O)(=O)c3ccc(Br)cc3OC(F)(F)F)ccc2O1`, the residual activity in experiment [1] worked out at 2%; in experiment [4], 1%; in experiment [5], 15%. The IC50 in experiment [2] came out at 0.508 µM. For the same molecule, the inhibition entry in [3] is “inactive”. In addition, the inhibition entry in experiment [6] is “Active”.

Take `COc1cc(OC)cc(S(=O)(=O)N(Cc2ccc3c(c2)C=CC(C)(C)O3)CC(C)C)c1`: the IC50 in [2] stood at 1.011 µM. In addition, the inhibition result in experiment [3] is “inactive”. Further, the inhibition result in [6] was “Active”.

Regarding `COc1ccc(S(=O)(=O)N(Cc2ccc3c(c2)C=CC(C)(C)O3)C2CCCCC2)c(OC)c1`, the residual activity in experiment [1] is 5%; in experiment [4], 1%; in [5], 24%. The IC50 in experiment [2] was determined as 1.27 µM. The inhibition result in [3] was “inactive”. In experiment [6], the inhibition entry is “Active”.

In the case of `CC(C)CN(Cc1ccc2c(c1)C=CC(C)(C)O2)S(=O)(=O)c1ccc([N+](=O)[O-])cc1`, the residual activity was 3% in [1], 1% in [4] and 13% in [5]. The molecule further registered an IC50 in experiment [2] of 0.532 µM. For the same molecule, in [3], the inhibition entry was “inactive”. Besides, the inhibition entry in [6] is “Active”.

With `CC1(C)C=Cc2cc(CN(c3ccccc3)S(=O)(=O)c3cc(Cl)ccc3Cl)ccc2O1`, the residual activity worked out at 51% in [1], 35% in [4] and 62% in experiment [5]. For the same molecule, the Activity in experiment [7] was 54.2%.

With `COc1ccc(S(=O)(=O)N(Cc2ccc3c(c2)C=CC(C)(C)O3)CC(C)C)cc1OC`, the residual activity in experiment [1] came to 6%; in [4], 1%; in [5], 21%. In experiment [2], this molecule came in with an IC50 of 0.672 µM. In addition, the inhibition entry in experiment [3] is “inactive”. Moreover, the inhibition entry in experiment [6] was “Active”.

`CC(C)CN(Cc1ccc2c(c1)C=CC(C)(C)O2)S(=O)(=O)c1cccc2ccccc12`: the values for the residual activity in experiment [1], in [4] and in experiment [5] were 4%, 4% and 6%, respectively. This molecule had an IC50 in experiment [2] of 0.656 µM. Also, the inhibition result in [3] is “inactive”. In addition, the inhibition result in experiment [6] is “Active”.

Take `COc1ccc(S(=O)(=O)N(Cc2ccc3c(c2)C=CC(C)(C)O3)c2ccccc2)cc1OC`: the residual activity in experiment [1] is 2%; in [4], 1%; in [5], 18%. The molecule further had an IC50 in [2] of 0.593 µM. The inhibition result in [3] and in [8] was “inactive” in each case. Further, the inhibition entry in [9] and in experiment [6] was “Active” each time. Further, the Activity in experiment [7] worked out at 28.9%.

For the molecule `COc1ccc(S(=O)(=O)N(Cc2ccc3c(c2)C=CC(C)(C)O3)c2ccccc2)c(OC)c1`, the residual activity in experiment [1] came out at 61%; in experiment [4] it was 31%; in experiment [5] it was 76%.

Regarding `CC(C)C[C@H](NC(=O)[C@H](Cc1ccccc1)NC(=O)c1cnccn1)B(O)O`, in experiment [10], the inhibition result was “Active”.

On to `CC1(C)C=Cc2cc(CN(c3ccccc3)S(=O)(=O)c3ccc(Br)cc3OC(F)(F)F)ccc2O1`, for which the residual activity in experiment [1] was found to be 56%; in experiment [4], 35%; in experiment [5], 53%.
